Assay [1] concerns Escherichia coli. Nature of the assay: Antimicrobial activity against Escherichia coli SQ171/2058G harboring ribosome A2058G mutant. The format is functional.
For assay [2], the system named is Escherichia coli. Nature of the assay: Antimicrobial activity against tolC-negative wild type Escherichia coli DK/pKK3535. It counts as functional. The method in brief: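 MIC determined against E. coli DK/pKK3535, a tolC(−) strain that lacks the outer-membrane TolC efflux pump, which recognizes antibacterial drugs, and that carries wild-type ribosomes.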
Assay [3] has as its system Escherichia coli. Nature of the assay: Antimicrobial activity against tolC-negative Escherichia coli DK/2058G harboring ribosome A2058G mutant. It counts as functional. The method in brief: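 MIC determination in a tolC(−) E. coli strain lacking the outer-membrane efflux pump, carrying a mixed ribosome population of wild-type and A2058G mutant at about 1:1.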
Assay [4] deals with Staphylococcus aureus. Nature of the assay: Antimicrobial activity against Staphylococcus aureus UCN14 harboring ribosome A2058T mutant. The format is functional.
Assay [5] deals with Staphylococcus aureus. Nature of the assay: Antimicrobial activity against Staphylococcus aureus ATCC 33591 harboring ermA gene. The format is functional.
The target in assay [6] is Bacterial 70S ribosome. Nature of the assay: Binding affinity to Escherichia coli ribosomes after 2 hrs by fluorescence polarization assay in presence of BODIPY-labeled erythromycin A. The gist of the method: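 Competitive fluorescence polarization binding assay with isolated E. coli ribosomes and BODIPY-labelled erythromycin as the displaced probe; dissociation constant (Kd) derived from probe displacement.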

Assay [7] in a line: Selectivity ratio of MIC for Escherichia coli […] harboring ribosome A2058G mutant to MIC for tolC-negative wild type Escherichia coli DK/pKK3535. The format is functional.

MIC, Kd and Selectivity ratio data for two compounds are collected here from ChEMBL document CHEMBL3351483, “Desmethyl macrolides: synthesis and evaluation of 4-desmethyl telithromycin” (ACS Med Chem Lett, 2014).

SMILES strings stand for the structures. ≈ marks a conversion by molar mass, not a printed value. Bounds are passed on as bounds.

With `CC[C@H]1OC(=O)[C@H](C)C(=O)[C@H](C)[C@@H](O[C@@H]2O[C@H](C)C[C@H](N(C)C)[C@H]2O)[C@](C)(OC)C[C@@H](C)C(=O)[C@H](C)[C@H]2N(CCCCn3cnc(-c4cccnc4)c3)C(=O)O[C@]12C` [TELITHROMYCIN], the MIC (usually the lowest concentration that inhibits growth of the organism) in assay [1] was greater than 256 µg/mL; in assay [2], 0.5 µg/mL (≈ 0.616 µM); in assay [3] it was 4 µg/mL (≈ 4.93 µM); in assay [4] it was greater than 256 µg/mL; in assay [5], greater than 128 µg/mL. Besides, the Kd (usually the concentration at which binding is half-saturated) in assay [6] came out at 6.4 nM.

As for `CC[C@H]1OC(=O)[C@H](C)C(=O)C[C@@H](O[C@@H]2O[C@H](C)C[C@H](N(C)C)[C@H]2O)[C@](C)(OC)C[C@@H](C)C(=O)[C@H](C)[C@H]2N(CCCCn3cnc(-c4cccnc4)c3)C(=O)O[C@]12C`, the MIC is greater than 256 µg/mL in assay [1]; 0.5 µg/mL (≈ 0.627 µM) in assay [2]; 1 µg/mL (≈ 1.25 µM) in assay [3]; greater than 128 µg/mL in assay [4]; greater than 128 µg/mL in assay [5]. Besides, the Selectivity ratio in assay [7] came out at 4. In addition, in assay [6], the Kd came to 6.4 nM.
